According to ChEMBL document CHEMBL1158349, “Synthesis and antimicrobial evaluation of 1-(benzofuran-2-yl)-4-nitro-3-arylbutan-1-ones and 3-(benzofuran-2-yl)-4,5-dihydro-5-aryl-1-[4-(aryl)-1,3-thiazol-2-yl]-1H-pyrazoles” (2009):

Test system: Candida albicans
Experiment: Antifungal activity against Candida albicans at 100 ug after 48 hrs by agar disc-diffusion method
Format: functional
Details: read-out: DIZ
How it was run: (§1)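 Disc diffusion on nutrient agar. Plates were inoculated separately with each fungus, then 6 mm paper discs wetted with the compound solution in DMSO were applied. Fluconazole was the reference drug. Plates were incubated at 37 °C, and inhibition-zone diameters were read after 48 h.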

SMILES | zone of inhibition at 100 µg/disc [mm]
O=C(CC(C[N+](=O)[O-])c1ccccc1)c1cc2ccccc2o1 (stereo not given) | 30
Brc1ccc(-c2csc(N3N=C(c4cc5ccccc5o4)CC3c3ccccc3)n2)cc1 (stereo not given) | 0
OC(Cn1cncn1)(Cn1cncn1)c1ccc(F)cc1F [FLUCONAZOLE] | 20
COc1ccc(C(CC(=O)c2cc3ccccc3o2)C[N+](=O)[O-])cc1 (stereo not given) | 25
c1ccc(-c2csc(N3N=C(c4cc5ccccc5o4)CC3c3ccccc3)n2)cc1 (stereo not given) | 0
NC(=S)N1N=C(c2cc3ccccc3o2)CC1c1ccccc1 (stereo not given) | 5
Clc1ccc(C2CC(c3cc4ccccc4o3)=NN2c2nc(-c3ccccc3)cs2)cc1 (stereo not given) | 25
O=C(CC(C[N+](=O)[O-])c1ccc(Cl)cc1)c1cc2ccccc2o1 (stereo not given) | 20
Clc1ccc(C2CC(c3cc4ccccc4o3)=NN2c2nc(-c3ccc(Br)cc3)cs2)cc1 (stereo not given) | 25
NC(=S)N1N=C(c2cc3ccccc3o2)CC1c1ccc(Cl)cc1 (stereo not given) | 0

Test system: Aspergillus niger
Experiment: Antifungal activity against Aspergillus niger at 100 ug after 48 hrs by agar disc-diffusion method
Format: functional
Details: read-out: DIZ
How it was run: as §1

SMILES | zone of inhibition at 100 µg/disc [mm]
O=C(CC(C[N+](=O)[O-])c1ccccc1)c1cc2ccccc2o1 (stereo not given) | 0
Brc1ccc(-c2csc(N3N=C(c4cc5ccccc5o4)CC3c3ccccc3)n2)cc1 (stereo not given) | 0
OC(Cn1cncn1)(Cn1cncn1)c1ccc(F)cc1F [FLUCONAZOLE] | 20
COc1ccc(C(CC(=O)c2cc3ccccc3o2)C[N+](=O)[O-])cc1 (stereo not given) | 0
c1ccc(-c2csc(N3N=C(c4cc5ccccc5o4)CC3c3ccccc3)n2)cc1 (stereo not given) | 0
NC(=S)N1N=C(c2cc3ccccc3o2)CC1c1ccccc1 (stereo not given) | 0
Clc1ccc(C2CC(c3cc4ccccc4o3)=NN2c2nc(-c3ccccc3)cs2)cc1 (stereo not given) | 15
O=C(CC(C[N+](=O)[O-])c1ccc(Cl)cc1)c1cc2ccccc2o1 (stereo not given) | 15
Clc1ccc(C2CC(c3cc4ccccc4o3)=NN2c2nc(-c3ccc(Br)cc3)cs2)cc1 (stereo not given) | 0
NC(=S)N1N=C(c2cc3ccccc3o2)CC1c1ccc(Cl)cc1 (stereo not given) | 15

Test system: Bacillus subtilis
Experiment: Antibacterial activity against Bacillus subtilis at 100 ug after 24 hrs by agar disc-diffusion method
Format: functional
Details: read-out: DIZ
How it was run: (§2)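 Agar disc-diffusion on nutrient agar. Sterile 6 mm filter-paper discs moistened with the test compound in DMSO were placed on plates seeded separately with each bacterium. Amoxicillin was the reference drug. Plates were incubated at 37 °C, and the growth-inhibition zone diameter was measured after 24 h.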

SMILES | zone of inhibition at 100 µg/disc [mm]
O=C(CC(C[N+](=O)[O-])c1ccccc1)c1cc2ccccc2o1 (stereo not given) | 0
Brc1ccc(-c2csc(N3N=C(c4cc5ccccc5o4)CC3c3ccccc3)n2)cc1 (stereo not given) | 0
CC1(C)S[C@@H]2[C@H](NC(=O)[C@H](N)c3ccc(O)cc3)C(=O)N2[C@H]1C(=O)O [AMOXICILLIN] | 20
COc1ccc(C(CC(=O)c2cc3ccccc3o2)C[N+](=O)[O-])cc1 (stereo not given) | 0
c1ccc(-c2csc(N3N=C(c4cc5ccccc5o4)CC3c3ccccc3)n2)cc1 (stereo not given) | 0
NC(=S)N1N=C(c2cc3ccccc3o2)CC1c1ccccc1 (stereo not given) | 0
Clc1ccc(C2CC(c3cc4ccccc4o3)=NN2c2nc(-c3ccccc3)cs2)cc1 (stereo not given) | 0
O=C(CC(C[N+](=O)[O-])c1ccc(Cl)cc1)c1cc2ccccc2o1 (stereo not given) | 0
Clc1ccc(C2CC(c3cc4ccccc4o3)=NN2c2nc(-c3ccc(Br)cc3)cs2)cc1 (stereo not given) | 0
NC(=S)N1N=C(c2cc3ccccc3o2)CC1c1ccc(Cl)cc1 (stereo not given) | 12

Test system: Staphylococcus aureus
Experiment: Antibacterial activity against Staphylococcus aureus at 100 ug after 24 hrs by agar disc-diffusion method
Format: functional
Details: read-out: DIZ
How it was run: as §2

SMILES | zone of inhibition at 100 µg/disc [mm]
O=C(CC(C[N+](=O)[O-])c1ccccc1)c1cc2ccccc2o1 (stereo not given) | 0
Brc1ccc(-c2csc(N3N=C(c4cc5ccccc5o4)CC3c3ccccc3)n2)cc1 (stereo not given) | 0
CC1(C)S[C@@H]2[C@H](NC(=O)[C@H](N)c3ccc(O)cc3)C(=O)N2[C@H]1C(=O)O [AMOXICILLIN] | 20
COc1ccc(C(CC(=O)c2cc3ccccc3o2)C[N+](=O)[O-])cc1 (stereo not given) | 0
c1ccc(-c2csc(N3N=C(c4cc5ccccc5o4)CC3c3ccccc3)n2)cc1 (stereo not given) | 17
NC(=S)N1N=C(c2cc3ccccc3o2)CC1c1ccccc1 (stereo not given) | 0
Clc1ccc(C2CC(c3cc4ccccc4o3)=NN2c2nc(-c3ccccc3)cs2)cc1 (stereo not given) | 0
O=C(CC(C[N+](=O)[O-])c1ccc(Cl)cc1)c1cc2ccccc2o1 (stereo not given) | 0
Clc1ccc(C2CC(c3cc4ccccc4o3)=NN2c2nc(-c3ccc(Br)cc3)cs2)cc1 (stereo not given) | 0
NC(=S)N1N=C(c2cc3ccccc3o2)CC1c1ccc(Cl)cc1 (stereo not given) | 0

Test system: Escherichia coli
Experiment: Antibacterial activity against Escherichia coli at 100 ug after 24 hrs by agar disc-diffusion method
Format: functional
Details: read-out: DIZ
How it was run: as §2

SMILES | zone of inhibition at 100 µg/disc [mm]
O=C(CC(C[N+](=O)[O-])c1ccccc1)c1cc2ccccc2o1 (stereo not given) | 12
Brc1ccc(-c2csc(N3N=C(c4cc5ccccc5o4)CC3c3ccccc3)n2)cc1 (stereo not given) | 0
CC1(C)S[C@@H]2[C@H](NC(=O)[C@H](N)c3ccc(O)cc3)C(=O)N2[C@H]1C(=O)O [AMOXICILLIN] | 20
COc1ccc(C(CC(=O)c2cc3ccccc3o2)C[N+](=O)[O-])cc1 (stereo not given) | 12
c1ccc(-c2csc(N3N=C(c4cc5ccccc5o4)CC3c3ccccc3)n2)cc1 (stereo not given) | 25
NC(=S)N1N=C(c2cc3ccccc3o2)CC1c1ccccc1 (stereo not given) | 0
Clc1ccc(C2CC(c3cc4ccccc4o3)=NN2c2nc(-c3ccccc3)cs2)cc1 (stereo not given) | 12
O=C(CC(C[N+](=O)[O-])c1ccc(Cl)cc1)c1cc2ccccc2o1 (stereo not given) | 12
Clc1ccc(C2CC(c3cc4ccccc4o3)=NN2c2nc(-c3ccc(Br)cc3)cs2)cc1 (stereo not given) | 0
NC(=S)N1N=C(c2cc3ccccc3o2)CC1c1ccc(Cl)cc1 (stereo not given) | 15
